Source: paper PMC3328361 (The Journal of Experimental Medicine, 2012)

Experiments:
[1] = test system: 6-OHDA-lesioned C57BL/6 mice; test: Amphetamine-induced rotation, 6-OHDA model; type: in vivo; details: 30 mg/kg, 6-OHDA-lesioned mice
How it was run: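 Partial 6-OHDA lesion: 2 µl injected into the right substantia nigra of 2-mo-old C57BL/6 mice, 3.0 mm AP, 1.1 mm lateral, 4.7 mm DV from bregma. Amphetamine-induced rotation was tested 3 d post-lesion, before dosing, to confirm lesion size. Mice were randomised to test compound or vehicle for 18 d, then rotation was retested.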

[2] = test system: hA53T tg mice lesioned with MPTP; test: Pole test, MPTP-lesioned hA53T tg mice; type: in vivo
How it was run: (§1)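 Oral gavage of 15 or 30 mg/kg test compound or suspension vehicle began 1 d post-lesion. Saline sham-lesioned controls received vehicle. Pole test (Tturn, Ttotal) was run after 19 d of treatment.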

[3] = test system: hA53T α-synuclein tg mice; test: Stereological nigral cell counts, hA53T α-synuclein tg mice; type: in vivo; details: 30 mg/kg, 20 d
How it was run: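 hA53T α-synuclein tg mice and C57BL/6 x C3H background controls, 7 mo old, equal sexes, received 30 mg/kg test compound or suspension vehicle by oral gavage for 20 d. The right hemisphere of PBS-perfused brains was fixed overnight in 4% paraformaldehyde at 4°C. Nissl-stained nigral neurons were counted stereologically using a 45 µm × 35 µm unbiased counting frame.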

VMAT2 [4] = test: VMAT2 levels in MPTP-lesioned mice; type: in vivo; details: for increase in VMAT2 levels: 3–4-mo-old MPTP-lesioned mice
How it was run: (§2)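 MPTP lesion: four i.p. doses of 10 mg/kg at 2-h intervals. Test compound (15 or 30 mg/kg) or vehicle was given by oral gavage from the next day for 21 d. Brain homogenate (~20 µg) was reduced, heated to 90°C for 5 min, run on 10% SDS-PAGE and blotted to nitrocellulose. Densitometry was normalised to GAPDH or β-actin and expressed as percentage of vehicle.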

[5] = test system: low copy mice overexpressing human G93A SOD1; details: ref Soon et al., 2011, cited from earlier work
[6] = Mouse pharmacokinetic and brain uptake study; type: in vivo, C57BL/6 mice
How it was run: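 Male C57BL/6 mice, 11 wk old, got a single 30 mg/kg oral gavage dose (7.5 mg/ml suspension in standard suspension vehicle). Plasma and brain were sampled at time points up to 24 h, n = 3 per point, under pentobarbitone anaesthesia. Samples were acetonitrile-precipitated and quantified against matrix-matched standards. Quantitation limits: 5 ng/ml plasma, 10 ng/g brain. Brain/plasma ratio taken from AUC0-6h.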

[7] = test system: hA53T α-synuclein tg mice; test: Pole test, hA53T α-synuclein tg mice; type: in vivo; details: 30 mg/kg
[8] = Rat pharmacokinetic study; type: in vivo, Sprague Dawley rats
How it was run: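 Fasted male Sprague Dawley rats (6–8 wk, ~280 g) received 20 mg/kg by oral gavage as a 6 mg/ml suspension (n = 3). Another group (n = 3) got 5 mg/kg by i.v. jugular-cannula infusion at 0.05 ml/min, as a 3 mg/ml solution in 20% DMSO/80% propylene glycol. Serial blood was taken to 24 h; plasma was acetonitrile-precipitated and analysed by LC-MS.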

MPTP-lesioned mice = test: Dopamine measurement of mouse striatum; type: in vivo; details: 30 mg/kg
How it was run: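 MPTP lesion: four i.p. doses of 10 mg/kg at 2-h intervals. Starting the next day, mice received 30 mg/kg test compound or suspension vehicle by oral gavage. Right striatum was homogenised by pulse sonication in 0.4 M perchloric acid with 0.15% sodium metabisulfite and 0.05% EDTA disodium salt for dopamine measurement.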

[9] = test system: differentiated SH-SY5Y cells; test: 3-NT levels in cell media by ELISA after SIN-1; type: cell-based, human; details: 40 µM pretreatment before SIN-1
How it was run: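 Human SH-SY5Y cells were differentiated with 10 µM retinoic acid in 1.5% FCS medium for 3 d, then given fresh medium for another 3 d. Cells were preincubated with test compound (10, 20, 40 µM) for 5 min, then exposed to 3 mM SIN-1 for 90 min. Media were coated in pH 9.6 carbonate buffer for ELISA at 22°C: rabbit […] 1:2000, HRP secondary, TMB, A450.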

[10] = test system: MPTP-lesioned C57BL/6 mice; test: Pole test, MPTP-lesioned wild-type mice; type: in vivo
How it was run: as §1

VMAT2 [11] = test: VMAT2 microPET imaging with 18F-AV133, MPTP-lesioned 18-mo-old mice; type: in vivo; details: 18 mo MPTP-lesioned mice, 30 mg/kg
How it was run: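 Female B6C3H x HeJ mice, 18 mo old, had baseline VMAT2 microPET: 500 µCi 18F-AV-133 by tail vein, imaged for 30 min. They were then lesioned with 4 × 10 mg/kg MPTP. Treatment at 30 mg/kg or vehicle began the following day and ran 21 d, after which microPET imaging was repeated.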

α-synuclein [12] = test: α-Synuclein levels in SNpc, MPTP-lesioned hA53T α-synuclein tg mice; type: in vivo
How it was run: as §2

[13] = Overt toxicity observation in animal studies; type: in vivo; details: studies of this paper and a longer term 12-mo trial in wild-type animals
[14] = test system: hA53T tg mice lesioned with MPTP; test: Stereological SNpc neuron counts, MPTP-lesioned hA53T tg mice; type: in vivo; details: 30 mg/kg
How it was run: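 MPTP was given i.p. as four 10 mg/kg doses at 2-h intervals. Groups: 4-mo-old female C57BL/6 mice and 7-mo-old hA53T α-synuclein tg mice, equal sexes. From 1 d post-lesion, mice got 15 or 30 mg/kg test compound or suspension vehicle by oral gavage for […]; saline sham-lesioned controls got vehicle. Perfused brains, right hemisphere fixed in 4% paraformaldehyde; Nissl-stained SNpc counted stereologically (45 × 35 µm frame).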

TH = TH levels in SNpc of MPTP-lesioned mice; type: in vivo
How it was run: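 MPTP lesion: four i.p. doses of 10 mg/kg at 2-h intervals; 15 or 30 mg/kg oral gavage from the next day. For TH immunostaining, 30 µm coronal SNpc sections were post-fixed in 4% PFA and boiled in citrate buffer (pH 6.0). They were blocked with normal goat serum and incubated overnight at room temperature with rabbit anti-TH 1:3000, then HRP secondary for 2 h and DAB. Western blots were normalised to GAPDH or β-actin.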

α-synuclein [15] = target: T1, α-synuclein (Homo sapiens, UniProt P37840); test: 2D [1H,15N] HSQC NMR titration of 15N-labeled α-synuclein; type: binding; details: increasing concentrations titrated in
[16] = test system: hA53T α-synuclein tg mice; test: Novel object recognition; type: in vivo; details: 30 mg/kg for 20 d
How it was run: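 hA53T α-synuclein tg mice, 7 mo old, equal sexes, received 30 mg/kg test compound or vehicle by oral gavage for 20 d. Novel object test with Lego blocks: 10-min training with two objects, 1-h delay, then one familiar object replaced by a novel 1.5 × 1.5 × 2.0 cm object. Index = time with novel object / time with familiar object.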

α-synuclein [17] = target: T1, α-synuclein; test: α-Synuclein amyloid fibril formation; type: biochemical; details: unpublished data
[18] = test system: hA53T α-synuclein tg mice; test: Y-maze test, hA53T tg mice; type: in vivo; details: 30 mg/kg, vehicle-treated 30%
[19] = Time-dependent degradation of ONOO^− monitored by UV-visible spectroscopy; type: biochemical; details: Cu^II(atsm) at 10 µM; ONOO^− in high pH solution (alone 53 ± 3 min)
[20] = test system: differentiated SH-SY5Y cells; test: MTS cell viability, SIN-1–induced toxicity; type: cell-based, human; details: added to cell culture 5 min after SIN-1; unpublished data
SNCA = SNCA gene expression by qPCR, MPTP-lesioned WT mice; type: in vivo
[21] = test system: 6-OHDA-lesioned C57BL/6 mice; test: Stereological SNpc neuron counts, 6-OHDA-lesioned mice; type: in vivo; details: 30 mg/kg, started 3 d after 6-OHDA lesion, 20 d
How it was run: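 6-OHDA lesion in the right substantia nigra of 2-mo-old C57BL/6 mice; dosing started 3 d post-lesion. Mice were perfused with cold PBS. The right hemisphere was fixed overnight in 4% paraformaldehyde in 0.1 M phosphate buffer at 4°C. Nissl-stained SNpc neurons were counted stereologically with an unbiased 45 µm × 35 µm counting frame.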

[22] = test system: MPTP-lesioned C57BL/6 mice; test: Stereological SNpc neuron counts, MPTP-lesioned wild-type mice; type: in vivo; details: for increase in number of SNpc neurons vs vehicle-treated MPTP-lesioned mice: started 1 d after lesion, 20 d
α-synuclein [23] = test: α-Synuclein levels, hA53T α-synuclein tg mice not MPTP-lesioned; type: in vivo; details: unpublished data
α-synuclein [24] = test: α-Synuclein levels in SNpc, MPTP-lesioned wild-type mice; type: in vivo
How it was run: as §2

synaptophysin = test: Synaptophysin levels in striatum of hA53T tg mice; type: in vivo; details: 30 mg/kg
How it was run: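 hA53T tg mice, 7 mo old, were given 30 mg/kg or vehicle by oral gavage for 20 d. Striatal homogenate (~20 µg) was reduced with β-mercaptoethanol, heated to 90°C for 5 min, run on 10% SDS-PAGE and blotted to nitrocellulose. Synaptophysin densitometry was normalised to GAPDH or β-actin and expressed as percentage of vehicle.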

[25] = single oral 30 mg/kg, C57BL/6 mice
[26] = single oral 20 mg/kg, male Sprague Dawley rats

For `CN=C([S-])N/N=C(C)/C(C)=N/NC([S-])=NC.[Cu+2]` [Cu^II(atsm), copper(II)diacetylbis(N(4)-methylthiosemicarbazonato)], the “reduction in amphetamine-induced rotational behavior vs controls” value [1] was 45%, the “improvement in Ttotal” value [2] was 37% and the “improvement in Tturn” value [2] was 49%. The “Tturn (pole test)” value ([2]; vehicle 2.4 ± 0.4 s) was 1.2 ± 0.1 s, the “Ttotal (pole test)” value ([2]; vehicle 6.1 ± 0.8 s) was 3.9 ± 0.2 s and the “increase in total nigral cells” value [3] was 14%. The “increase in VMAT2 levels” value (VMAT2 [4]; 15 mg/kg) was 13%, the “increase in VMAT2 levels” value (VMAT2 [4]; 30 mg/kg) was 12% and the “VMAT2 transcripts (qPCR, SNpc)” value (VMAT2 [4]; MPTP-lesioned animals) was “levels were restored to those similar to the wild-type animals”. The “increase in VMAT2 protein levels in striatum (Western blot)” value (VMAT2 [4]; older (18 mo) MPTP-lesioned mice) was 60%, the “motor phenotype in ALS tg mouse model” value ([5]; pre- and postsymptomatic treatment regimes) was “successful in rescuing the motor phenotype” and the “survival in ALS tg mouse model” value [5] was “increased survival rates”. The “maximum concentration of the compound in the brain” value ([6]; based on Cmax levels, oral 30 mg/kg mice) was about 0.6 µM, the “brain Cmax” value [6, 25] was 198 ± 61 ng/mL and the “brain Tmax” value [6, 25] was 2 h. The “brain/plasma ratio (AUC0-6h)” value [6, 25] was 0.32, the “plasma Cmax” value [6, 25] was 591 ± 203 ng/mL and the “plasma Tmax” value [6, 25] was 1 h. The apparent elimination half-life ([6]; single oral 30 mg/kg, C57BL/6 mice, plasma) was about 3.3 h, the “improvement in Ttotal times” value [7] was “not statistically significant” and the “Tturn (pole test)” value ([7]; vehicle 3.9 ± 0.5 s) was 1.1 ± 0.3 s. For the same compound, the apparent oral bioavailability ([8]; oral 20 mg/kg vs intravenous 5 mg/kg, rats) was 53 ± 5%, the Tmax [8, 26] was 10 h and the elimination half-life [8, 26] was 3.1 ± 0.4 h. The Cmax ([8]; single oral 20 mg/kg, male Sprague Dawley rats, plasma) was 488.1 ± 67.0 ng/mL, the “increase in dopamine levels vs untreated MPTP-lesioned animals” value (MPTP-lesioned mice) was 122% and the “reduction in nitrotyrosine (3-NT) levels” value [9] was 51%. For the same compound, the “decrease of Tturn and Ttotal times” value ([10]; 15 mg/kg) was “did not reach statistical significance”, the “faster Ttotal (pole test) vs MPTP-lesioned vehicle” value ([10]; 30 mg/kg) was 2.2 s and the “faster Tturn (pole test) vs MPTP-lesioned vehicle” value ([10]; 30 mg/kg) was 1.5 s. For the same compound, the “effect on motor performance of nonlesioned wild-type mice” value ([10]; nonlesioned wild-type mice) was “no effect”, the “increase in 18F-AV133 ligand binding vs vehicle control lesioned mice” value (VMAT2 [11]) was 142% and the “reduction in α-synuclein monomer levels” value (α-synuclein [12]; MPTP-lesioned hA53T tg mice) was 12%. The “α-synuclein dimers, % of control-treated” value (α-synuclein [12]; MPTP-lesioned hA53T α-synuclein tg mice) was 83%, the overt toxicity [13] was “No overt toxicity” and the “increase of SNpc neurons” value [14] was 15%. For the same compound, the “TH mRNA transcript levels (qPCR, SNpc)” value (TH) was “rescued”, the “increase in TH levels (Western blot)” value (TH; 15 mg/kg) was 42% and the “increase in TH levels (Western blot)” value (TH; 30 mg/kg) was 45%. The “immunostaining of TH in SNpc” value (TH; either 15 or 30 mg/kg) was “increased immunostaining”, the “direct interaction between α-synuclein and compound (HSQC spectra)” value (α-synuclein [15]) was “no direct interaction” and the “increase in interactions with the novel object vs vehicle-treated mice” value [16] was 73%. The “inhibition of formation of α-synuclein fibrils” value (α-synuclein [17]) was “did not inhibit the formation of α-synuclein fibrils”, the “mean novel arm entries (Y-maze)” value [18] was 42% and the “ONOO^− half-life” value [19] was about 0.193 ± 0.0083 h. The “protective effect in posttreatment paradigm” value [20] was “no protective effect was observed”, the “SNCA gene regulation (qPCR)” value (SNCA) was “recovered to levels of unlesioned WT mice” and the “increase in number of SNpc dopaminergic neurons” value [21] was 26%. For the same compound, the “increase in number of SNpc neurons vs vehicle-treated MPTP-lesioned mice” value ([22]; 15 mg/kg oral gavage) was 43%, the “increase in number of SNpc neurons vs vehicle-treated MPTP-lesioned mice” value ([22]; 30 mg/kg oral gavage) was 61% and the “effect on cell numbers of nonlesioned wild-type mice” value ([22]; nonlesioned wild-type mice) was “no effect”. For the same compound, the “α-synuclein levels vs vehicle treatment” value (α-synuclein [23]) was “did not lead to any significant differences”, the “α-synuclein dimers, % of control-treated” value (α-synuclein [24]) was 76% and the α-synuclein monomer levels (α-synuclein [24]) was “no changes”. For the same compound, the “increase in synaptophysin levels vs vehicle-treated tg mice” value (synaptophysin) was 31%.
